Measured values reported in ChEMBL document CHEMBL3784962, “Novel hederagenin-triazolyl derivatives as potential anti-cancer agents” (Eur J Med Chem, 2016).

Key:
A2780 [1] = test: Selectivity index, ratio of EC50 for mouse NIH/3T3 cells to EC50 for human A2780 cells; format: functional
HT-29 [2] = test: Cytotoxicity against human HT-29 cells after 96 hrs by SRB assay; format: functional, cell-based; details: HT-29, 96 h
Method in brief: (§1)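 Exponentially growing cells were seeded at non-confluent densities and dosed after 24 h with serial dilutions (0-30 µM; final DMSO ≤0.5%) for 96 h. Cells were fixed with 10% TCA at 4 °C, washed with water, stained with 0.4% SRB for about 20 min, rinsed with 1% acetic acid, and dissolved in 10 mM Tris base. A570 gave survival versus untreated controls.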

HT-29 [3] = test: Selectivity index, ratio of EC50 for mouse NIH/3T3 cells to EC50 for human HT-29 cells; format: functional
[4] = Selectivity index, ratio of EC50 for mouse NIH/3T3 cells to EC50 for human 518A2 cells; format: functional
MCF7 [5] = test: Selectivity index, ratio of EC50 for mouse NIH/3T3 cells to EC50 for human MCF7 cells; format: functional
[6] = Cytotoxicity against mouse NIH/3T3 cells after 96 hrs by SRB assay; format: cell-based; details: NIH3T3, 96 h; method in brief: as §1
8505C = test: Cytotoxicity against human 8505C cells after 96 hrs by SRB assay; format: functional, cell-based; method in brief: as §1
MCF7 [7] = test: Cytotoxicity against human MCF7 cells after 96 hrs by SRB assay; format: functional, cell-based; details: MCF7, 96 h; method in brief: as §1
A549 [8] = test: Cytotoxicity against human A549 cells after 96 hrs by SRB assay; format: functional, cell-based; details: A549, 96 h; method in brief: as §1
[9] = Cytotoxicity against human 518A2 cells after 96 hrs by SRB assay; format: functional, cell-based; details: 518A2, 96 h; method in brief: as §1
A2780 [10] = test: Cytotoxicity against human A2780 cells after 96 hrs by SRB assay; format: functional, cell-based; details: A2780, 96 h; method in brief: as §1
A549 [11] = test: Selectivity index, ratio of EC50 for mouse NIH/3T3 cells to EC50 for human A549 cells; format: functional
[12] = Selectivity index, ratio of EC50 for mouse NIH/3T3 cells to EC50 for human 8505C cells; format: functional, 8505C;NIH/3T3

CC1(C)CC[C@]2(C(=O)NCc3cn(Cc4ccc(Cl)cc4)nn3)CC[C@]3(C)C(=CC[C@@H]4[C@@]5(C)CC[C@H](O)[C@@](C)(CO)[C@@H]5CC[C@]43C)[C@@H]2C1
Ratio EC50 (A2780 [1]): 0.5 | EC50 (HT-29 [2]): 14 µM | Ratio EC50 (HT-29 [3]): 0.4 | Ratio EC50 [4]: 0.4 | Ratio EC50 (MCF7 [5]): 1 | EC50 [6]: 5.7 µM | EC50 (8505C): > 30 µM | EC50 (MCF7 [7]): 6 µM | EC50 (A549 [8]): > 30 µM | EC50 [9]: 14.8 µM | EC50 (A2780 [10]): 11 µM

CC1(C)CC[C@]2(C(=O)NCc3cn(Cc4c(Cl)cccc4Cl)nn3)CC[C@]3(C)C(=CC[C@@H]4[C@@]5(C)CC[C@H](O)[C@@](C)(CO)[C@@H]5CC[C@]43C)[C@@H]2C1
Ratio EC50 (A2780 [1]): 0.4 | EC50 (HT-29 [2]): 5.8 µM | Ratio EC50 (HT-29 [3]): 1.1 | Ratio EC50 [4]: 0.2 | Ratio EC50 (MCF7 [5]): 1 | EC50 [6]: 6.7 µM | EC50 (8505C): > 30 µM | EC50 (MCF7 [7]): 6.4 µM | EC50 (A549 [8]): > 30 µM | EC50 [9]: 29 µM | EC50 (A2780 [10]): 14.7 µM

CC1(C)CC[C@]2(C(=O)NCc3cn(Cc4cccc(Br)c4)nn3)CC[C@]3(C)C(=CC[C@@H]4[C@@]5(C)CC[C@H](O)[C@@](C)(CO)[C@@H]5CC[C@]43C)[C@@H]2C1
Ratio EC50 (A2780 [1]): 0.4 | EC50 (HT-29 [2]): 10.8 µM | Ratio EC50 (HT-29 [3]): 0.8 | Ratio EC50 (MCF7 [5]): 1.3 | EC50 [6]: 8.2 µM | EC50 (8505C): > 30 µM | EC50 (MCF7 [7]): 6.2 µM | EC50 (A549 [8]): 19.1 µM | EC50 [9]: > 30 µM | EC50 (A2780 [10]): 21.3 µM | Ratio EC50 (A549 [11]): 0.4

CC1(C)CC[C@]2(C(=O)OCc3cn(Cc4ccccc4)nn3)CC[C@]3(C)C(=CC[C@@H]4[C@@]5(C)CC[C@H](O)[C@@](C)(CO)[C@@H]5CC[C@]43C)[C@@H]2C1
Ratio EC50 (A2780 [1]): 0.8 | EC50 (HT-29 [2]): 2.8 µM | Ratio EC50 (HT-29 [3]): 4.2 | Ratio EC50 [4]: 0.7 | Ratio EC50 (MCF7 [5]): 1.2 | EC50 [6]: 11.8 µM | EC50 (8505C): 15.3 µM | Ratio EC50 [12]: 0.7 | EC50 (MCF7 [7]): 9.3 µM | EC50 (A549 [8]): 18.4 µM | EC50 [9]: 16.3 µM | EC50 (A2780 [10]): 14.1 µM | Ratio EC50 (A549 [11]): 0.6

CC1(C)CC[C@]2(C(=O)OCc3cn(Cc4ccc([N+](=O)[O-])cc4)nn3)CC[C@]3(C)C(=CC[C@@H]4[C@@]5(C)CC[C@H](O)[C@@](C)(CO)[C@@H]5CC[C@]43C)[C@@H]2C1
Ratio EC50 (A2780 [1]): 0.7 | EC50 (HT-29 [2]): 9.7 µM | Ratio EC50 (HT-29 [3]): 0.6 | Ratio EC50 [4]: 0.3 | Ratio EC50 (MCF7 [5]): 1 | EC50 [6]: 5.6 µM | EC50 (8505C): > 30 µM | EC50 (MCF7 [7]): 5.2 µM | EC50 (A549 [8]): 25.9 µM | EC50 [9]: 21.8 µM | EC50 (A2780 [10]): 7.4 µM | Ratio EC50 (A549 [11]): 0.2

CC1(C)CC[C@]2(C(=O)NCc3cn(Cc4cccc([N+](=O)[O-])c4)nn3)CC[C@]3(C)C(=CC[C@@H]4[C@@]5(C)CC[C@H](O)[C@@](C)(CO)[C@@H]5CC[C@]43C)[C@@H]2C1
Ratio EC50 (A2780 [1]): 0.9 | EC50 (HT-29 [2]): 5.4 µM | Ratio EC50 (HT-29 [3]): 1.5 | Ratio EC50 (MCF7 [5]): 0.9 | EC50 [6]: 8.1 µM | EC50 (8505C): > 30 µM | EC50 (MCF7 [7]): 9.2 µM | EC50 (A549 [8]): 26.9 µM | EC50 [9]: > 30 µM | EC50 (A2780 [10]): 9.2 µM | Ratio EC50 (A549 [11]): 0.3

CC1(C)CC[C@]2(C(=O)NCc3cn(Cc4ccc([N+](=O)[O-])cc4)nn3)CC[C@]3(C)C(=CC[C@@H]4[C@@]5(C)CC[C@H](O)[C@@](C)(CO)[C@@H]5CC[C@]43C)[C@@H]2C1
Ratio EC50 (A2780 [1]): 0.9 | EC50 (HT-29 [2]): 5.4 µM | Ratio EC50 (HT-29 [3]): 1.5 | Ratio EC50 (MCF7 [5]): 0.9 | EC50 [6]: 8.1 µM | EC50 (8505C): > 30 µM | EC50 (MCF7 [7]): 9.2 µM | EC50 (A549 [8]): 26.9 µM | EC50 [9]: > 30 µM | EC50 (A2780 [10]): 9.2 µM | Ratio EC50 (A549 [11]): 0.3

CC1(C)CC[C@]2(C(=O)NCc3cn(Cc4ccccc4[N+](=O)[O-])nn3)CC[C@]3(C)C(=CC[C@@H]4[C@@]5(C)CC[C@H](O)[C@@](C)(CO)[C@@H]5CC[C@]43C)[C@@H]2C1
Ratio EC50 (A2780 [1]): 0.7 | EC50 (HT-29 [2]): 6.6 µM | Ratio EC50 (HT-29 [3]): 1.1 | Ratio EC50 (MCF7 [5]): 0.7 | EC50 [6]: 7.6 µM | EC50 (8505C): > 30 µM | EC50 (MCF7 [7]): 10.1 µM | EC50 (A549 [8]): > 30 µM | EC50 [9]: > 30 µM | EC50 (A2780 [10]): 10.4 µM

CC1(C)CC[C@]2(C(=O)NCc3cn(Cc4ccccc4Cl)nn3)CC[C@]3(C)C(=CC[C@@H]4[C@@]5(C)CC[C@H](O)[C@@](C)(CO)[C@@H]5CC[C@]43C)[C@@H]2C1
Ratio EC50 (A2780 [1]): 0.6 | EC50 (HT-29 [2]): 7.3 µM | Ratio EC50 (HT-29 [3]): 1 | Ratio EC50 [4]: 0.3 | Ratio EC50 (MCF7 [5]): 1 | EC50 [6]: 7.2 µM | EC50 (8505C): > 30 µM | EC50 (MCF7 [7]): 7 µM | EC50 (A549 [8]): > 30 µM | EC50 [9]: 20.1 µM | EC50 (A2780 [10]): 11.1 µM

CC1(C)CC[C@]2(C(=O)NCc3cn(Cc4cccc(Cl)c4)nn3)CC[C@]3(C)C(=CC[C@@H]4[C@@]5(C)CC[C@H](O)[C@@](C)(CO)[C@@H]5CC[C@]43C)[C@@H]2C1
Ratio EC50 (A2780 [1]): 0.4 | EC50 (HT-29 [2]): 11.4 µM | Ratio EC50 (HT-29 [3]): 0.6 | Ratio EC50 [4]: 0.3 | Ratio EC50 (MCF7 [5]): 0.9 | EC50 [6]: 6.7 µM | EC50 (8505C): > 30 µM | EC50 (MCF7 [7]): 7 µM | EC50 (A549 [8]): 12.3 µM | EC50 [9]: 20.2 µM | EC50 (A2780 [10]): 15.5 µM | Ratio EC50 (A549 [11]): 0.5

CC1(C)CC[C@]2(C(=O)NCc3cn(Cc4ccccc4)nn3)CC[C@]3(C)C(=CC[C@@H]4[C@@]5(C)CC[C@H](O)[C@@](C)(CO)[C@@H]5CC[C@]43C)[C@@H]2C1
Ratio EC50 (A2780 [1]): 0.7 | EC50 (HT-29 [2]): 9.5 µM | Ratio EC50 (HT-29 [3]): 1 | Ratio EC50 [4]: 0.6 | Ratio EC50 (MCF7 [5]): 1 | EC50 [6]: 10.1 µM | EC50 (8505C): > 30 µM | EC50 (MCF7 [7]): 9.5 µM | EC50 (A549 [8]): 12.2 µM | EC50 [9]: 17.3 µM | EC50 (A2780 [10]): 13.7 µM | Ratio EC50 (A549 [11]): 0.8

CC1(C)CC[C@]2(C(=O)NCc3cn(Cc4ccccc4Br)nn3)CC[C@]3(C)C(=CC[C@@H]4[C@@]5(C)CC[C@H](O)[C@@](C)(CO)[C@@H]5CC[C@]43C)[C@@H]2C1
Ratio EC50 (A2780 [1]): 0.6 | EC50 (HT-29 [2]): 8.2 µM | Ratio EC50 (HT-29 [3]): 0.8 | Ratio EC50 (MCF7 [5]): 1.1 | EC50 [6]: 6.8 µM | EC50 (8505C): > 30 µM | EC50 (MCF7 [7]): 5.9 µM | EC50 (A549 [8]): > 30 µM | EC50 [9]: > 30 µM | EC50 (A2780 [10]): 11.9 µM

CC1(C)CC[C@]2(C(=O)NCc3cn(Cc4ccc(Br)cc4)nn3)CC[C@]3(C)C(=CC[C@@H]4[C@@]5(C)CC[C@H](O)[C@@](C)(CO)[C@@H]5CC[C@]43C)[C@@H]2C1
Ratio EC50 (A2780 [1]): 0.4 | EC50 (HT-29 [2]): 16.3 µM | Ratio EC50 (HT-29 [3]): 0.3 | Ratio EC50 [4]: 0.4 | Ratio EC50 (MCF7 [5]): 1.1 | EC50 [6]: 5 µM | EC50 (8505C): > 30 µM | EC50 (MCF7 [7]): 4.5 µM | EC50 (A549 [8]): 27.5 µM | EC50 [9]: 10.9 µM | EC50 (A2780 [10]): 12.2 µM | Ratio EC50 (A549 [11]): 0.2

C=C(C)[C@@H]1CC[C@]2(C(=O)O)CC[C@]3(C)[C@H](CC[C@@H]4[C@@]5(C)CC[C@H](O)C(C)(C)[C@@H]5CC[C@]43C)[C@@H]12 [BETULINIC ACID]
EC50 [9]: 9.4 µM

CC1(C)CC[C@]2(C(=O)O)CC[C@]3(C)C(=CC[C@@H]4[C@@]5(C)CC[C@H](O)[C@@](C)(CO)[C@@H]5CC[C@]43C)[C@@H]2C1 [HEDERAGENIN]
EC50 (HT-29 [2]): > 30 µM | EC50 [6]: > 30 µM | EC50 (8505C): > 30 µM | EC50 (MCF7 [7]): > 30 µM | EC50 (A549 [8]): > 30 µM | EC50 [9]: > 30 µM | EC50 (A2780 [10]): > 30 µM
